Results on 14 compounds are retold here after ChEMBL document CHEMBL1126929, “Syntheses of 2,5- and 2,6-difluoronorepinephrine, 2,5-difluoroepinephrine, and 2,6-difluorophenylephrine: effect of disubstitution with fluorine on adrenergic activity” (J Med Chem, 1993).

Experiment [1] has as its target T1, Adrenergic receptor alpha-1 (Rattus norvegicus, UniProt P15823+P23944+P43140).
T1 sequence (P15823 whole entry): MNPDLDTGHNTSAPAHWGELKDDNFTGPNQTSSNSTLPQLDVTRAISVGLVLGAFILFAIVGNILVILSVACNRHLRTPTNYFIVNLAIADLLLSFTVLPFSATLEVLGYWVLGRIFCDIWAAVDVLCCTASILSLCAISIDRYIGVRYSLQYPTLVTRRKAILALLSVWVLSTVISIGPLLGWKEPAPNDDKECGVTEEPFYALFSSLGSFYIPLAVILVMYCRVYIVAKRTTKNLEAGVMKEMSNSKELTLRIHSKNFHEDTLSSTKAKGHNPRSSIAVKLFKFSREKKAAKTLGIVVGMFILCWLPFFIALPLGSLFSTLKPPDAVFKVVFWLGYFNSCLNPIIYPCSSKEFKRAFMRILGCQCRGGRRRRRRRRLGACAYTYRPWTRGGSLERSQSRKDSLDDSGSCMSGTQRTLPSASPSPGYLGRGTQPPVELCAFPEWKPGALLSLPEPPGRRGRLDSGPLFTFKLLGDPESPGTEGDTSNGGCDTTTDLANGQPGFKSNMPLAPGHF
T1 sequence (P23944 whole entry): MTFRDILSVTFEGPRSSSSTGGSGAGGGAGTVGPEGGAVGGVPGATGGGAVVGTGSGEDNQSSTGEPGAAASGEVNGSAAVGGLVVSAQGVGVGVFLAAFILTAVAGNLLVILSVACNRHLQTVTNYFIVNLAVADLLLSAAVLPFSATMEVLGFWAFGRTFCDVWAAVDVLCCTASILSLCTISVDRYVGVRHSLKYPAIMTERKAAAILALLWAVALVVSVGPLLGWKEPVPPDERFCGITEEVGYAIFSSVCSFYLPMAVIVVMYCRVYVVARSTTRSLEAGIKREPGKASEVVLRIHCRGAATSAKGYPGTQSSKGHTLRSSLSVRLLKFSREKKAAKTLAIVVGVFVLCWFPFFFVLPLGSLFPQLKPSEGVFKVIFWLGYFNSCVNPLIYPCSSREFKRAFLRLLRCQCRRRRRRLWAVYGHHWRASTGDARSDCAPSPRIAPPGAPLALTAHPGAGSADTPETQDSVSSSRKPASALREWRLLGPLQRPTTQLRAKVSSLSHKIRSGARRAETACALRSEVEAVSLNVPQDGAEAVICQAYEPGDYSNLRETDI
T1 sequence (P43140 whole entry): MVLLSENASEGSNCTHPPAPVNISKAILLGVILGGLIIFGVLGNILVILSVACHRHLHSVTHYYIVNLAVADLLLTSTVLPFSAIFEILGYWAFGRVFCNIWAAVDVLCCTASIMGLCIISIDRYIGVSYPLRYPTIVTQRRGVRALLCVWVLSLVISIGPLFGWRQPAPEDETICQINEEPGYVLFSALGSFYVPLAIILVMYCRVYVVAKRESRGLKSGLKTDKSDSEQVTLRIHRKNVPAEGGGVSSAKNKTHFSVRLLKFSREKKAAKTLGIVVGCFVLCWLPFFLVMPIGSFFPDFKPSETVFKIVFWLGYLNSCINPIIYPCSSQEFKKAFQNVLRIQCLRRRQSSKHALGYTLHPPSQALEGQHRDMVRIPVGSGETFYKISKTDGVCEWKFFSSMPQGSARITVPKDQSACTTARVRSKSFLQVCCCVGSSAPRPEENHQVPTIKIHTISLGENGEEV
The experiment in a line: Displacement of [3H]WB-4101 from adrenergic alpha 1 receptor of rat cerebral cortical membranes. The class given is cell membranes, Membrane. In general terms: Loss of bound radioactivity is the signal in a displacement assay; it reports binding, not function.

For experiment [2], the target named is Beta-1 adrenergic receptor (Rattus norvegicus, UniProt P18090). In words: Displacement of [3H]dihydroalprenolol from adrenergic beta 1 receptor of rat cerebral cortical membranes. Type of experiment: cell membranes, Membrane.
For the next experiment, the species on record is Cavia porcellus. The experiment in a line: Effective concentration for stimulation of [3H]phosphoinositide formation in guinea pig synaptoneurosomes expressing alpha-1 receptor. Type of experiment: functional. The gist of the method:
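α1 agonism was read as stimulation of [³H]phosphoinositol formation in guinea pig synaptoneurosomes. EC50 is given as a mean. Efficacy is expressed relative to the parent amine set at 100.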

For experiment [3], the target named is T2, Adrenergic receptor alpha-2 (Rattus norvegicus, UniProt P22086+P19328+P22909).
T2 sequence (P22086 whole entry): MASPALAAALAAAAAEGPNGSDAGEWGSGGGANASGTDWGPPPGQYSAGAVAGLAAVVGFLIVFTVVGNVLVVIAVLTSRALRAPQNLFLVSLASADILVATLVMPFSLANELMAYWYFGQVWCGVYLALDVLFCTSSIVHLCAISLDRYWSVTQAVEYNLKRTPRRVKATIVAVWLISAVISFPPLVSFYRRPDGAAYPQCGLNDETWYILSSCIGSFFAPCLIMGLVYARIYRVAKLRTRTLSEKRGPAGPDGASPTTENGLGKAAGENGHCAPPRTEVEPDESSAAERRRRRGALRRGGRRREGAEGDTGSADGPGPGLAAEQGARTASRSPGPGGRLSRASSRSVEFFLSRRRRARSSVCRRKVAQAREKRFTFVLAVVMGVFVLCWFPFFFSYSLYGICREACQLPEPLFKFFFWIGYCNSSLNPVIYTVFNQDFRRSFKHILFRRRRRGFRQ
T2 sequence (P19328 whole entry): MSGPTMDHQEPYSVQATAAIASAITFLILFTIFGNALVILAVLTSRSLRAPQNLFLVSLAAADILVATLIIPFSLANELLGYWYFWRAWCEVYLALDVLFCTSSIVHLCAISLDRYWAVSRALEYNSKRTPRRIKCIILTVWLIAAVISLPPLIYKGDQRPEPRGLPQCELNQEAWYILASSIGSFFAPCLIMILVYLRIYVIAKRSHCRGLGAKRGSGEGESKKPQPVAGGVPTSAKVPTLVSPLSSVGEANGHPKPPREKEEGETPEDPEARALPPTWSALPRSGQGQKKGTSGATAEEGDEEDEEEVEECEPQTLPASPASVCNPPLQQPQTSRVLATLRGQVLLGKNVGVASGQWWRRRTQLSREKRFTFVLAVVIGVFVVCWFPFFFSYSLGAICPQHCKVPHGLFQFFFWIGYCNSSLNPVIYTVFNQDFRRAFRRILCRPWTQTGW
T2 sequence (P22909 whole entry): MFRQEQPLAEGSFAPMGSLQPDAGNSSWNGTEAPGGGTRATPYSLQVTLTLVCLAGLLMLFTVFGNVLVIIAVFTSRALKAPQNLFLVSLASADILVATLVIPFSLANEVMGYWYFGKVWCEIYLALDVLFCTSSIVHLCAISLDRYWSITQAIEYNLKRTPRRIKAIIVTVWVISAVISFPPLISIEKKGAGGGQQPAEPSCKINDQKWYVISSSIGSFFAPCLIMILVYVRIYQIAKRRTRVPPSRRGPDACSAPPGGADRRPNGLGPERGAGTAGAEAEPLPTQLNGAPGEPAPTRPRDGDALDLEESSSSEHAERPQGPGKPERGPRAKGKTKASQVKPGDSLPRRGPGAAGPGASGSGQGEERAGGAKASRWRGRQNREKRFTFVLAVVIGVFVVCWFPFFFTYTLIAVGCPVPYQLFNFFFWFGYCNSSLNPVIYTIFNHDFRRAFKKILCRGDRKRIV
The experiment in a line: Displacement of [3H]clonidine from adrenergic alpha 2 receptor of rat cerebral cortical membranes. The class given is cell membranes, Membrane.

Experiment [4] concerns the target Beta-2 adrenergic receptor (Rattus norvegicus, UniProt P10608). In words: Binding affinity against adrenergic beta 2 receptor versus 1 nM [3H]dihydroalprenolol in rat […] cerebellar membranes. Type of experiment: cell membranes, Cerebellum, Membrane.
The target in the next experiment is Adrenergic receptor beta (Rattus norvegicus, UniProt P18090+P10608+P26255). The experiment in a line: Stimulation of cyclic AMP accumulation in C6 glioma cells expressing adrenergic beta receptor. Type of experiment: functional, cell-based. The gist of the method: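 β agonism was read as stimulation of cyclic AMP accumulation in rat C6 glioma cells. EC50 is given as a mean. Efficacy is expressed relative to the parent amine set at 100.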

The term Ki denotes the equilibrium dissociation constant of an inhibitor or competing ligand from its target. The term EC50 denotes the concentration needed to bring the measured effect to its halfway point.

Chain of Beta-1 adrenergic receptor (P18090 whole entry): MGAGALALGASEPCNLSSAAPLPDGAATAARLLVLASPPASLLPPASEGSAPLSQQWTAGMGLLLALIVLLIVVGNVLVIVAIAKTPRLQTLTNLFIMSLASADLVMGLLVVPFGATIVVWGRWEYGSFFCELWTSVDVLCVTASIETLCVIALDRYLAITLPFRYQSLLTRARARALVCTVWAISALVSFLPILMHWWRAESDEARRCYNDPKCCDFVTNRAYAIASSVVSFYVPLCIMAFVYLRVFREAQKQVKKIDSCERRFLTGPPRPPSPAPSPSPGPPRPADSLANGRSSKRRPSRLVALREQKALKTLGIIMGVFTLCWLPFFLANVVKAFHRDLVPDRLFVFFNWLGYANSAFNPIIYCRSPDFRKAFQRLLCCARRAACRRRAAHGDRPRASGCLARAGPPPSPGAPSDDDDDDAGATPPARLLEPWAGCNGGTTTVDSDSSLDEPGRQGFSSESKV
Chain of Beta-2 adrenergic receptor (P10608 whole entry): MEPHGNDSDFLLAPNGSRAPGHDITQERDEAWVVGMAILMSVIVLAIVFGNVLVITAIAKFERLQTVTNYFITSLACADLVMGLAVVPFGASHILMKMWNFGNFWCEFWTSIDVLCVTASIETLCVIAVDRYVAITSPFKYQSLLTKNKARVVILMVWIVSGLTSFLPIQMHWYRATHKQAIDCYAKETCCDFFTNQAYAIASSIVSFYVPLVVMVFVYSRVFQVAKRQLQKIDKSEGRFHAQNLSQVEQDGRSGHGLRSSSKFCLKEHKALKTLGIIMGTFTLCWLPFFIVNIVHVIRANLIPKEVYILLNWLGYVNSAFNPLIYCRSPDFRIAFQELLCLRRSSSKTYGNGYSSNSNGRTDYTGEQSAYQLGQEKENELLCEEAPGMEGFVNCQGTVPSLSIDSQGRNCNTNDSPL

For `CNCC(O)c1cc(F)c(O)c(O)c1F` (stereo not given), the Ki in experiment [1] came to 39 µM; in experiment [2], 2.3 µM; in experiment [3] it was 1.2 µM; in experiment [4], 0.71 µM. This compound returned an EC50 in the experiment filed under Cavia porcellus of 2.6 µM.

For the compound `NCC(O)c1cc(F)c(O)c(O)c1F` (stereo not given), the Ki in experiment [1] came out at 24 µM; in experiment [2], 5.6 µM; in experiment [3], 3.5 µM. Also, the EC50 in the experiment filed under Cavia porcellus is 83 µM.

Take `CNC[C@H](O)c1ccc(O)c(O)c1` [EPINEPHRINE]: the Ki in experiment [2] amounted to 1.2 µM.

Take `CNCC(O)c1c(F)ccc(O)c1F` (stereo not given): the Ki amounted to 17 µM in experiment [1], 81 µM in experiment [2] and 0.94 µM in experiment [3]. This compound also yielded a half-maximal effective concentration (EC50) in the experiment listed under Cavia porcellus of 4.3 µM.

Turning to `CNCC(O)c1cccc(O)c1F` (stereo not given), the values for the Ki in experiment [1], in experiment [2] and in experiment [3] were 17 µM, 4 µM and 1.2 µM, respectively. In addition, the EC50 in the experiment filed under Cavia porcellus came to 80 µM.

In experiment [3], `CNCC(O)c1ccc(O)c(O)c1F` (stereo not given) yielded a Ki of 0.066 µM.

As to `NCC(O)c1c(F)cc(O)c(O)c1F` (stereo not given), the results for the Ki in experiment [2] and in experiment [3] were greater than 50 µM and 0.75 µM, respectively. The EC50 on Adrenergic receptor beta and in the experiment listed under Cavia porcellus was greater than 100 µM throughout.

Turning to `NCC(O)c1ccc(O)c(O)c1F` (stereo not given), the figures for the Ki in experiment [1] and in experiment [3] were 23 µM and 2.1 µM, respectively. In addition, the 50% effective concentration (EC50) in the experiment listed under Cavia porcellus was greater than 180 µM.

In turn, `CNCC(O)c1ccc(F)c(O)c1` (stereo not given) showed an EC50 in the experiment listed under Cavia porcellus of 16 µM.

With `CNCC(O)c1cc(O)ccc1F` (stereo not given), the Ki was determined as 2.1 µM in experiment [1], 180 µM in experiment [2] and 0.23 µM in experiment [3]. This compound displayed an EC50 in the experiment listed under Cavia porcellus of 8 µM.

`NCC(O)c1cc(O)c(O)c(F)c1` (stereo not given): the Ki in experiment [1] was found to be 2.3 µM; in experiment [2], 1.5 µM; in experiment [3] it was 0.15 µM; in experiment [4], 5.5 µM.

In the experiment listed under Cavia porcellus, `NCC(O)c1cc(O)c(O)cc1F` (stereo not given) had an EC50 of 4.2 µM.

As to `CNC[C@H](O)c1cccc(O)c1` [PHENYLEPHRINE], in the experiment filed under Cavia porcellus, the midpoint of the response, the EC50, lay at 6 µM.

As to `CNCC(O)c1cc(O)c(O)cc1F` (stereo not given), the figures for the Ki in experiment [2] and in experiment [3] were 63 µM and 0.009 µM, respectively. The same compound showed an EC50 at Adrenergic receptor beta greater than 1.5 µM.
